The entries come from a sample that favours hits as a whole.
ABCG2 inh – blocks JC-1 efflux by human ABCG2 transporter. IgMXP3 cells, flow cytometry. inhibition, % at 6.6 µM. 0.1% of 190,000 active. AID 1325;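 active = inhibition above 80%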;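 also: 0% = DMSO and 100% = nicardipine control wells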
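Times: 10 min at 25 °C | Test system: Two drug-resistant human cell lines, ABCG2 and ABCB1 | Quantity: 3 million cells/mL final, two lines in 1:1 ratio | Signal: Flow cytometry, 530 nm JC-1 signal | Dosing: Compound at 6.6 µM | Controls: Nicardipine and DMSO wells | Reagent: JC-1 as fluorescent efflux pump substrate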
ABCB1 block – inhibitors of human ABCB1 transporter, ABCG2 counter-screen. P08183. CCRF-Adr cells, JC-1 efflux, flow cytometry. inhibition, % at 6.6 µM. 0.067% of 190,000 active. AID 1326; in the data active = inhibition above about 40%;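 also: 0% = vehicle and 100% = reference inhibitor; higher value means more JC-1 retained so stronger ABCB1 efflux block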
Target sequence (P08183 whole entry, looked up): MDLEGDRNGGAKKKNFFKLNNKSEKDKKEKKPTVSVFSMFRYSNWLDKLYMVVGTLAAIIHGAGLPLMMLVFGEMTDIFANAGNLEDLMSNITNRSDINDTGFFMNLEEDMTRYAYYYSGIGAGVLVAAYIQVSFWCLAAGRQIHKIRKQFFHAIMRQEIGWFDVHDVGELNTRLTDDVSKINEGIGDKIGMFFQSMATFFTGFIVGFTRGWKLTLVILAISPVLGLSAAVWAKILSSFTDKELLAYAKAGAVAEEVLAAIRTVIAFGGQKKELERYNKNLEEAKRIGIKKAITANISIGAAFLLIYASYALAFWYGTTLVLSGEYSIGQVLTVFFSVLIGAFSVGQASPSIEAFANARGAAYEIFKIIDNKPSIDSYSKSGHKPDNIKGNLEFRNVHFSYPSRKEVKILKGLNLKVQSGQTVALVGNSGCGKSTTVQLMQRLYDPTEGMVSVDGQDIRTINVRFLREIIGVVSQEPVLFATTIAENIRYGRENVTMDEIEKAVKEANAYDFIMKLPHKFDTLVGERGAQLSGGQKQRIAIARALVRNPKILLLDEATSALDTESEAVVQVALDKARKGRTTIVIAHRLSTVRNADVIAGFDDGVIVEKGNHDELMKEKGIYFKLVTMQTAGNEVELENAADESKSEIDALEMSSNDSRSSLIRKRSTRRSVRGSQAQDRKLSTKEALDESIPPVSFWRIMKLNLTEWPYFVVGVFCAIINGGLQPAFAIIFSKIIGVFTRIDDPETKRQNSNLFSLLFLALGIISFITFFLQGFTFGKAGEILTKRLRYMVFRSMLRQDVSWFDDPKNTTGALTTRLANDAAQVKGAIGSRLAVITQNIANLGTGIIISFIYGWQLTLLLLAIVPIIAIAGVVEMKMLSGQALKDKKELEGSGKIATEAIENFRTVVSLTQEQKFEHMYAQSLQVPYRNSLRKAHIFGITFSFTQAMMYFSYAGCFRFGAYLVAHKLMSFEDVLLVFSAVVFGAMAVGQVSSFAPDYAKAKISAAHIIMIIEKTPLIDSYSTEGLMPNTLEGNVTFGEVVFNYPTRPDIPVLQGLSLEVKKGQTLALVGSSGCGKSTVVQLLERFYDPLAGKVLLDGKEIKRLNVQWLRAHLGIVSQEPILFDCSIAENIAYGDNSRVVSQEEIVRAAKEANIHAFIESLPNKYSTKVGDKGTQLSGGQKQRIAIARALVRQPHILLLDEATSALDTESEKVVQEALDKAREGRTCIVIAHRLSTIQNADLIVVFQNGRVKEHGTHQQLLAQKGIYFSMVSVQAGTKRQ
GSH fluor – GSH bead compound fluorescence profile | 0.25% of 190,000 active | GSH beads flow cytometry, compound fluorescence 488/530 nm; hits give high values | fluorescence (KMESF) at 10 µM | AID 1776; in the data active = fluorescence above about 89;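 also: glutathione beads carrying GST-tagged Bcl family fusion proteins plus one bare bead set; values are compound well signal with DMSO vehicle wells as background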
Lmaj promast – Leishmania major promastigote growth inhibition. inhibition, % at 10 µM. 9% of 200,000 active. AID 1063. Leishmania major promastigotes, resazurin fluorescence viability;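 also: promastigotes grown with compound for 44 hours at 28 °C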
PKD1 kinase inh – blocks activity of human protein kinase D1; Q15139; PKD1 kinase fluorescence polarization assay; inhibition, % (no concentration beside the values); 0.056% of 200,000 active
Avidin bead fluor – compound fluoresces at 488/530 nm on avidin beads | AID 1775 | fluorescence (KMESF) at 10 µM | compound fluorescence 488/530 nm, flow cytometry; hits give high values | 0.38% of 220,000 active; in the data active = fluorescence above about 47
* hit, by the source's call; . = no result given. Rule as the data show it, unless noted: active = inhibition above about 50%; inactive = the rest.

SMILES | ABCG2 inh | ABCB1 block | GSH fluor | Lmaj promast | PKD1 kinase inh | Avidin bead fluor
N#C/C(=C\c1ccc(-c2cccc([N+](=O)[O-])c2)o1)C(=O)N1CCOCC1 | 6.3 | 0.6 | 10 | 5.8 | 2.8 | 12
COC1=C/C(=C/c2c(N)n3cc(C)sc3nc2=O)C=CC1=O | -0.1 | 0.4 | 8 | 3.3 | 18.5 | 24
O=C(O)/C=C\c1ccccc1Oc1ccc(F)cc1 | 12.6 | 0.0 | 70 | -9.4 | 3.5 | 89*
COc1ccc(Nc2ncnc3scc(-c4ccc(OC)cc4)c23)cc1 | 32.6 | 2.7 | 5 | 87.8* | -4.6 | 14
O=C(Cn1nc(C(=O)O)c2ccccc2c1=O)Nc1ccc2c(c1)C(=O)c1ccccc1C2=O | . | . | . | . | . | 13
COc1ccc(-c2csc(N(C)C(=O)c3cccs3)n2)cc1 | 1.7 | 0.1 | 10 | -10.2 | -2.8 | 9
O=C(CCl)NC(=O)NC12CC3CC(CC(C3)C1)C2 | 0.3 | 0.4 | 7 | 100.5* | -5.0 | 145*
CN(C(=O)Nc1ccc(C(C)(C)C)cc1)C1CCCCC1 | . | . | . | . | . | 70*
C/C(=N\Nc1nc(C)c(C)s1)c1ccc([N+](=O)[O-])cc1 | 0.6 | 0.3 | 21 | -5.3 | 0.0 | 22
O=S(=O)(c1ccc(Br)cc1)N1CCn2c(nc3ccccc32)C1 | -0.6 | -1.0 | 16 | -5.2 | 0.2 | 8
CC(=O)Nc1ccc(-c2nnc(SCc3c(C)cc(C)cc3C)n2C)cc1 | 28.9 | 0.8 | 30 | 76.1* | 4.2 | 23
Cc1[nH]nc(SCC(=O)NC2CCCC2)c1[N+](=O)[O-] | -1.8 | -0.8 | 23 | -7.3 | -3.6 | 9
Cc1c(Cl)cnc(NC(=O)COC(=O)c2cccc(S(=O)(=O)N3c4ccccc4CC3C)c2)c1Cl (configuration not stated) | 3.2 | 0.8 | 6 | 24.6 | 2.0 | 11
COc1ccc(NC(C#N)c2ccc(OC)cc2)cc1 (configuration not stated) | 3.3 | 0.7 | 14 | 91.2* | 10.3 | 8
COc1ccc(C(=O)COC(=O)CNS(=O)(=O)c2ccc(C)cc2)cc1 | 0.1 | 0.0 | 10 | -7.1 | -0.8 | 23
Nc1[nH]n2c(=O)cc(-c3ccccc3)nc2c1N=Nc1ccc(S(N)(=O)=O)cc1 | -5.4 | -1.1 | 12 | -1.2 | -3.5 | 12
Cc1cc(C)c(CSc2ncc(-c3ccc([N+](=O)[O-])cc3)[nH]2)c(C)c1 | 12.8 | 0.3 | 38 | 97.1* | 0.1 | 9
CN(C)CCNC(=O)COc1ccc(C23CC4CC(CC(C4)C2)C3)cc1 | 0.3 | -0.1 | 18 | 100.5* | -4.0 | 8
O=C(O)c1ccc(-n2cccn2)nc1 | 0.4 | 0.0 | 14 | 3.0 | -4.3 | 10
c1ccc2c(c1)OCCOCCOCCOCCOc1ccccc1OCCOCCOCCO2 | -0.5 | 1.7 | 15 | 99.2* | 5.6 | 12
Cc1c(CN(C)C)c2c(n1Cc1ccccc1)C(=O)c1ccc(Br)cc1-2 | -1.1 | -0.5 | 10 | 48.4 | -6.2 | 10
O=C(N/N=C/C1CC2CCC1C2)c1c[nH]c2ccccc12 (configuration not stated) | 0.6 | 0.1 | 16 | -7.9 | -3.4 | 10
COc1ccc(S(=O)(=O)N(C)C)cc1NCC(=O)Nc1ccc(Br)cc1F | 3.3 | 1.1 | 7 | 57.0* | -10.9 | 15
CCCn1c(SCC(=O)OCc2ccccc2)nc2c1c(=O)n(C)c(=O)n2C | -4.3 | -2.3 | 31 | 5.0 | 6.8 | 1
CCOC(=O)c1sc(NC(=O)c2ccccc2OC)nc1C | -3.5 | -1.9 | 19 | -8.9 | 7.9 | 10
COc1cc(N=C2C(=O)N3c4c(cccc42)C(C)=CC3(C)C)cc(OC)c1 | 7.4 | 0.8 | 15 | 61.4* | -0.1 | 12

Assay outcomes deposited in PubChem by several laboratories.
